In assay [1] the target is T1, Glutamate receptor ionotropic, AMPA (Rattus norvegicus, UniProt P19490+P19491+P19492+P19493). The assay is described as follows: Binding affinity towards AMPA receptor by displacement of [3H]AMPA radioligand. The format is protein-complex assay. (Loss of bound radioactivity is the signal in a displacement assay; it reports binding, not function.)
The next assay concerns the target Glutamate NMDA receptor. The assay is described as follows: Binding affinity towards NMDA receptor by displacement of [3H]CGP-39653 radioligand. It counts as protein-complex assay.
For assay [2], the target named is T2, Excitatory amino acid transporter 3 (Rattus norvegicus) (UniProt P51907).
T2 sequence (whole entry): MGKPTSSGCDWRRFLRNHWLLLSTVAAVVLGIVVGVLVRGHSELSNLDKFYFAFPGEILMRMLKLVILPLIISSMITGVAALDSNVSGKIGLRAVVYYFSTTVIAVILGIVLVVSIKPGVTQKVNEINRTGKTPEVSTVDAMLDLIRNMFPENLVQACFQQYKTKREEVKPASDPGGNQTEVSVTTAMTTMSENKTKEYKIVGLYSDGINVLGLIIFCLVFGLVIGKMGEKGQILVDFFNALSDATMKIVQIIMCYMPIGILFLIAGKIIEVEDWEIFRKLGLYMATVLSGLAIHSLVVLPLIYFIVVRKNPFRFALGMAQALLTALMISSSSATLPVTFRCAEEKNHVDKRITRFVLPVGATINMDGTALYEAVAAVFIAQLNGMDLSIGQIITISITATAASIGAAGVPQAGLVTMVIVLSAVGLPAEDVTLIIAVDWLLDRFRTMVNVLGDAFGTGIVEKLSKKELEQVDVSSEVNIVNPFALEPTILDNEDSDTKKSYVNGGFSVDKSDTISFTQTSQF
The assay is described as follows: Steady state transport rate by EAAC1 (EAAT3) in mammalian cells. It counts as cell-based. The gist of the method:
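Whole-cell currents from EAAC1-expressing mammalian cells (intracellular SCN-, Vm 0 mV, pH 7.4, 22 °C). Steady-state KS is taken from concentration dependence. Imax ratio is the current at saturating test compound relative to the current at saturating (1 mM) L-glutamate.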

Assay [3] deals with Glutamate receptor ionotropic, kainate. The assay is described as follows: Binding affinity towards Ionotropic glutamate receptor kainate by displacement of [3H]-kainic acid radioligand. It counts as protein-complex assay.
The target of assay [4] is Glutamate NMDA receptor (Rattus norvegicus) (UniProt P35439+Q00959+Q00960+Q00961+Q62645+Q8VHN2+Q9R1M7). The assay is described as follows: Binding affinity towards NMDA receptor by displacement of [3H]CGP-39653 radioligand; Not active. The format is protein-complex assay.
Assay [5] deals with Glutamate receptor ionotropic, AMPA (Rattus norvegicus) (UniProt P19491+P19492+P19493+P19490). The assay is described as follows: Binding affinity towards AMPA receptor by displacement of [3H]-AMPA radioligand; Not active. The format is protein-complex assay.
Assay [6] has as its target Glutamate receptor ionotropic, kainate (Rattus norvegicus) (UniProt P22756+Q01812+P42260+P42264+Q63273). The assay is described as follows: Binding affinity towards Ionotropic glutamate receptor kainate by displacement of [3H]-kainic acid radioligand; Not active. It counts as protein-complex assay.
Assay [7] addresses T3, Excitatory amino acid transporter 3 (Rattus norvegicus, UniProt P51907).
T3 sequence (P51907 whole entry): T2 sequence (whole entry)
The assay is described as follows: Inhibitory activity against EAAC1 (EAAT3) in presence of 20 uM L-glutamic acid.

Assay [8] deals with T3, Excitatory amino acid transporter 3. The assay is described as follows: Inhibitory activity against EAAC1 (EAAT3) in absence of L-glutamic acid.
The target in assay [9] is T1, Glutamate receptor ionotropic, AMPA. The assay is described as follows: Binding affinity towards AMPA receptor by displacement of [3H]AMPA radioligand. The format is protein-complex assay.
In assay [10] the target is T3, Excitatory amino acid transporter 3. The assay is described as follows: Inhibitory activity against EAAC1 (EAAT3) in presence of 20 uM L-glutamic acid in mammalian cells. The format is cell-based.
Assay [11] has the same target. The assay is described as follows: Inhibitory activity against EAAC1 (EAAT3) in absence of L-glutamic acid in mammalian cells. The format is cell-based.

Active and inactive are the calls of the source. The calls are words filed in the database; no cut-off is given here.

A word on the Ki: it is the equilibrium dissociation constant of an inhibitor or competing ligand from its target. For the compound `N[C@@H](CCC1=N[C@H](C(=O)O)CO1)C(=O)O`, the inhibitory constant (Ki) in assay [1] amounted to 103 µM; at Glutamate NMDA receptor it was 9 µM; in [3], 14 µM. Besides, the Ks in assay [2] stood at 730 µM.

On to `N[C@@H](CC1=N[C@H](C(=O)O)CO1)C(=O)O`, for which, in assay [2], the Ks amounted to 31 µM. Besides, the NA result in assay [4], in assay [5] and in [6] was “inactive” throughout.

For `O=C(O)c1nc(-c2ccccc2)oc1C(=O)O`, the results for the inhibition constant Ki in assay [7] and in [8] were 530 µM and 75 µM, respectively. Moreover, the NA entry in assay [4], in [5] and in [6] was “inactive” each time.

On to `N[C@@H](CCc1nc(C(=O)O)co1)C(=O)O`, for which the Ki in [9] was found to be 41 µM; on Glutamate NMDA receptor it was 3 µM; in assay [3], 8 µM. This compound showed a Ks in [2] of 100 µM.

For the compound `O=C(O)[C@H]1N=C(c2ccccc2)O[C@@H]1C(=O)O`, the inhibition constant (Ki) was determined as 42 µM in assay [10] and 14 µM in assay [11]. The NA result in assay [4], in assay [5] and in assay [6] was “inactive” in each case.

For `N[C@@H](CCC(=O)O)C(=O)O`, in assay [2], the Ks was determined as 5.1 µM.

The record behind these values is ChEMBL document CHEMBL1134543, “A rational approach to the design of selective substrates and potent nontransportable inhibitors of the excitatory amino acid transporter EAAC1 (EAAT3). new glutamate and aspartate analogues as potential neuroprotective agents” (J Med Chem, 2001).
